Compound activity (PubChem)
TRPC4 PAM – TRPC4 (mouse) allosteric potentiation; HEK293 TRPC4beta/mu-opioid, DAMGO EC20, Fluo-4 Ca2+ flux; stronger effect = higher value; B-score at 10 µM; actives 0.42% (n = 310,000); AID 2227;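 active means B-score of calcium response area above 5 SD of library B-scores, with initial fluorescence ratio within 5 SD of library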
TRPC4 agonist – TRPC4 (mouse) channel activation. HEK293 TRPC4beta/mu-opioid, Fluo4 calcium fluorescence; stronger effect = higher value. AID 2237. actives 0.49% (n = 310,000). B-score at 10 µM;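 active means B-score above 5 SD of library B-scores, and initial fluorescence ratio not above library mean plus 5 SD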;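 further: positive B-score marks a calcium rise read as TRPC4 activation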
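Assay system – TRPC4beta and mu-opioid receptor HEK293 stable cells · Measured by – Fluo4 fluorescence, kinetic · Schedule – dye loading 45 min room temperature, 110 s kinetic read · Read-out – B-scored integrated calcium fluorescence ratio · Controls – buffer and maximal DAMGO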
TRPC6 act – mouse TRPC6 channel activation; Q61143; HEK293-TRPC6 membrane potential dye fluorescence; stronger effect = higher value; B-score at 10 µM; actives 0.13% (n = 310,000); AID 2550;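 active means B-score of the integrated fluorescence ratio above library mean plus 3 SD, and starting fluorescence ratio within library mean plus 5 SD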;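 further: higher score means more depolarization so channel activation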
TRPC4 inh – TRPC4 (mouse) channel inhibition | Q9QUQ5 | HEK293 TRPC4beta/mu-opioid, DAMGO-evoked Fluo4 calcium flux; stronger effect = lower value | B-score at 10 µM | actives 0.39% (n = 300,000);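 active means B-score over 3 SD under the library average, no early fluorescence shift, positive overall ratio signal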
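Assay system – HEK293 line stably carrying TRPC4beta and mu-opioid receptor · Doses – single dose · Detection – Fluo4 calcium-dye fluorescence, kinetic read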
TRPC6 inh – mouse TRPC6 channel inhibition; Q61143; HEK293-TRPC6, membrane potential dye, ACh-evoked depolarization; stronger effect = lower value; B-score at 10 µM; actives 1.1% (n = 310,000);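 active means B-score under library mean minus 3 SD, initial fluorescence not abnormally high, positive integrated signal ratio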;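 further: B-score derived from integrated fluorescence ratio over the kinetic read; more negative B-score means stronger inhibition of depolarization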
TRPC4 spec 2 – second check of whether TRPC6 inhibitors also affect mouse TRPC4; shares compounds with TRPC6 inh; HEK293 TRPC4/MOR, membrane potential dye fluorescence; channel activated by saturating DAMGO dose; inhibition, % at 10 µM; actives 42% (n = 920); AID 2776;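 active means compounds whose fluorescence signal differed from control wells by over 3 SD, either direction, in both duplicate plates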
TRPC4 spec – mouse TRPC4 off-target activity of TRPC6 inhibitors; activity change, negative = inhibition, % at 10 µM; actives 61% (n = 920); HEK293 TRPC4/mu-opioid, membrane potential fluorescence; AID 2777; shares compounds with TRPC6 inh;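 active means rise or fall in signal beyond 3 SD of buffer-only wells in both replicate plates, either sign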;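 further: integrated kinetic ratio of fluorescence range over baseline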
HEK293 MPD ctr 2-1 – second check of TRPC6 inhibitor effects in parental HEK293 cells; parental HEK293 membrane potential dye fluorescence; maximal acetylcholine challenge after compound addition; signal change vs control, % at 10 µM; AID 2779; actives 31% (n = 920); shares compounds with TRPC6 inh;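 active means membrane potential signal moving either way by over 3 SD of the maximum-effect control, in both duplicate plates, meaning non-specific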
HEK293 MPD ctr-1 – parental HEK293 nonspecific activity of TRPC6 inhibitors | actives 60% (n = 920) | parental HEK293 membrane potential dye fluorescence | membrane potential signal change, % at 10 µM | shares compounds with TRPC6 inh;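 active means membrane potential signal shifting up or down by more than 3 SD of buffer-only wells, on both duplicate plates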
HEK293 MPD ctr-2 – parental HEK293 nonspecific activity of TRPC6 modulators; shares compounds with TRPC6 inh; membrane potential dye fluorescence; membrane potential signal change, % at 10 µM; actives 51% (n = 2,400);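 active means membrane potential signal moves up or down beyond 5 SD from buffer-only wells, on both duplicate plates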
HEK293 MPD ctr 2-2 – second counter-screen for TRPC6 modulators: effect in parental HEK293 cells | membrane potential dye fluorescence; after compound, maximal acetylcholine stimulation | actives 14% (n = 2,400) | shares compounds with TRPC6 inh | inhibition, % at 10 µM;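 active means membrane potential signal drops by more than 5 SD from the mean control signal, in both duplicate plates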
TRPC4/MOR mod – tests whether TRPC6 modulators also affect mouse TRPC4; shares compounds with TRPC6 inh; HEK293 TRPC4/mu-opioid, membrane potential fluorescence; percent change from control (negative = decrease, positive = increase), % at 10 µM; actives 69% (n = 2,400); AID 488927;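 active means membrane potential signal moved up or down beyond 5 SD of buffer control wells, in both duplicate plates, actives on both sides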
TRPC4/MOR inh 2 – second selectivity test of TRPC6 modulators against mouse TRPC4. shares compounds with TRPC6 inh. HEK293 TRPC4/mu-opioid, membrane potential dye fluorescence; stimulated with maximal-effect DAMGO. inhibition, % at 10 µM. actives 55% (n = 2,400);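 active means drop in membrane potential signal beyond 5 SD of the control wells in both duplicate plates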;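 further: TRPC4 counter screen for TRPC6 hits run under conditions tuned for TRPC6 not TRPC4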
TRPC6 inh conf – confirmation of mouse TRPC6 inhibitors. shares compounds with TRPC6 inh. HEK293-TRPC6, membrane potential dye, ACh-evoked depolarization. inhibition, % at 10 µM. actives 43% (n = 3,300);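 active means fluorescence ratio falls more than 5 SD below the full-stimulation control mean, in both duplicate runs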;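 further: integrated fluorescence ratio of peak minus minimum over baseline after agonist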
TRPC6 act conf – mouse TRPC6 activator confirmation. shares compounds with TRPC6 inh. HEK293-TRPC6 membrane potential dye fluorescence, FDSS. activation, % at 10 µM. actives 11% (n = 2,800). AID 488961;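 active means ratio signal rise beyond 5 SD above unstimulated control wells' mean, seen in both duplicate runs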
Large screens that a line does not name were inactive (follow-up assays come after a bar, where shown). Shown are actives, neighbours in structure and some others; about 2.3% of the full set was active somewhere.

CC(=O)Nc1ccc(CN2CCN(C3CCCC3)C(CCO)C2)cc1 (stereo not drawn)	TRPC6 inh -6.9 | TRPC4 spec 2 inactive | TRPC4 spec inactive | HEK293 MPD ctr 2-1 inactive | HEK293 MPD ctr-1 inactive | TRPC6 inh conf inactive | TRPC6 act conf inactive
O=C(COc1ccc(Cl)cc1Cl)Nc1ccc(CN2CCOCC2)cc1	none
Cc1ccc(C(=O)NNC(=O)c2ccco2)cc1	none
COc1ccc(CCNC(=O)C(C)n2nc(C)n3c(cc4occc43)c2=O)cc1OC (stereo not drawn)	none
Cc1ccc(-c2c[n+](CC(=O)N3c4ccccc4Sc4ccccc43)c3n2CCC3)cc1	TRPC6 inh -5.9 | HEK293 MPD ctr-2 inactive | HEK293 MPD ctr 2-2 inactive | TRPC4/MOR mod -14% | TRPC4/MOR inh 2 inactive | TRPC6 inh conf 71% | TRPC6 act conf inactive
C[N+](C)(C)CC/C=C1/c2ccccc2CSc2ccccc21	TRPC6 inh -5.53 | HEK293 MPD ctr-2 inactive | HEK293 MPD ctr 2-2 72.0% | TRPC4/MOR mod inactive | TRPC4/MOR inh 2 inactive | TRPC6 inh conf 82.5% | TRPC6 act conf inactive
Cc1ccc(Nc2c(-c3ccccc3O)nc3cnccn23)cc1	TRPC6 inh -6.56 | HEK293 MPD ctr-2 inactive | HEK293 MPD ctr 2-2 inactive | TRPC4/MOR mod -11.0% | TRPC4/MOR inh 2 67.5% | TRPC6 inh conf inactive | TRPC6 act conf inactive
Cc1cc(/C=C2\SC(=S)NC2=O)c(C)n1-c1ccc(O)cc1	TRPC6 act 27 | HEK293 MPD ctr-2 450% | HEK293 MPD ctr 2-2 inactive | TRPC4/MOR mod 70% | TRPC4/MOR inh 2 inactive | TRPC6 inh conf inactive | TRPC6 act conf 126%
CN1CCN(c2ncccc2S(=O)(=O)N2CCCCC2)CC1	TRPC6 inh -7 | TRPC4 spec 2 inactive | TRPC4 spec -0.1% | HEK293 MPD ctr 2-1 -41.0% | HEK293 MPD ctr-1 0.9% | TRPC6 inh conf 77.9% | TRPC6 act conf inactive
Cc1ccc(NC(=O)C2CCN(C(=O)c3ccc(F)cc3)CC2)nc1	none
O=C(/C=C/c1c(Cl)nc2ccccn12)Nc1ccc(F)cc1	none
Cc1nc2c(o1)CCc1ccccc1C2N1CCN(C)CC1 (stereo not drawn)	TRPC6 inh -9.4 | TRPC4 spec 2 inactive | TRPC4 spec 8.0% | HEK293 MPD ctr 2-1 -14% | HEK293 MPD ctr-1 11% | TRPC6 inh conf 74%
CCOC(=O)c1nnc(-c2ccccc2)nc1NCc1ccccc1	none
